Measles CPE: protection of cells from measles virus. AID 841. 140,000 tested, 1.5% active. Measles virus-infected cells, CPE protection, absorbance. protection (pct of control), % at 4 µM; in the data active = protection mostly above about 24%, no sharp cut-off; inactive = mostly below about 26%
NPY-Y1 antag: antagonists of human neuropeptide Y receptor Y1; P25929; HEK293-CNG Y1 cells, membrane potential fluorescence; NPY at EC95, then isoproterenol; inhibition, % at 3.6 µM; 200,000 tested, 1% active;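 active = inhibition above the campaign mean inhibition of all tested compounds plus 3 SD, cut at about 20% in these data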;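 also: 0% = DMSO wells given NPY plus isoproterenol and 100% = isoproterenol alone without NPY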
Target sequence (P25929 whole entry, looked up): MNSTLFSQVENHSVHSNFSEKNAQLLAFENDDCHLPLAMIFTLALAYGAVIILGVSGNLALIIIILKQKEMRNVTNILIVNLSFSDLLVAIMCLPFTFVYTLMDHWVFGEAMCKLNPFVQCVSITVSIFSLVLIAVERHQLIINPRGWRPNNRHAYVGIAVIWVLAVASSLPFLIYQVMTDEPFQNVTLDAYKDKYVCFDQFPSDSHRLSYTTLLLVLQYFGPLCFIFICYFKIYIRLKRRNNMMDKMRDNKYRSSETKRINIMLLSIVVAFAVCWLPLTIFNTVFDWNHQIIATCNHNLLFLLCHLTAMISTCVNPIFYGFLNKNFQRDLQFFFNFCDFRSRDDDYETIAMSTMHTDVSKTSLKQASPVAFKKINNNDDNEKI
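Material: HEK293 cells with Y1 receptor plus CNG channel; times: compound incubation 1 h at room temperature, readout 45 min post-stimulation; signal: fluorescence, membrane potential probe; read-out basis: fluorescence ratio normalized to % inhibition between controls; benchmarks: full-block control isoproterenol-only wells, zero-block control NPY plus isoproterenol wells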
NPY-Y1 PAM-ag: potentiates or activates human NPY-Y1 receptor. P25929. NPY-Y1 expressing cells, potentiator/agonist activation. activation, % at 3.6 µM. 220,000 tested, 0.37% active; in the data active = activation above about 33%, passing the limit was not always enough;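 also: cells stimulated with NPY at EC10 then isoproterenol at EC100; 0% = low agonist plus stimulus and 100% = saturating agonist plus stimulus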
NPY2 pot ag: human NPY-Y2 potentiation or agonism, primary screen | P49146 | AID 1359 | activation, % at 3.6 µM | 220,000 tested, 0.45% active | cells expressing NPY-Y2, potentiator/agonist read-out; in the data active = activation above about 27%;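 also: cells stimulated with NPY near EC25 plus isoproterenol at EC100; 0% = vehicle plus submaximal agonist and 100% = vehicle plus saturating agonist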
Target sequence (P49146 whole entry, looked up): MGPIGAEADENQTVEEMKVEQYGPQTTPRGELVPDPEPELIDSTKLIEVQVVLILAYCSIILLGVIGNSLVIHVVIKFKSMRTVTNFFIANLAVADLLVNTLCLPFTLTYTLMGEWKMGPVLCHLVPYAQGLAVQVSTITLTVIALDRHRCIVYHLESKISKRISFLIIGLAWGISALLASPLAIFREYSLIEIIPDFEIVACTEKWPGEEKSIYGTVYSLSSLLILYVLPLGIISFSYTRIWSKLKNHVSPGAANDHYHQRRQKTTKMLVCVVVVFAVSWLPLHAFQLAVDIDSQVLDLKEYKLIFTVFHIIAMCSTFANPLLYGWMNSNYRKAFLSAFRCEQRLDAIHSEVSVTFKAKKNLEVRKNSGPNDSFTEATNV
Mdm2 ligase inh: Mdm2 E3 ligase (human) inhibition; Q00987; cell-based MDM2 ubiquitination luciferase reporter, 2 h; 0 = plate control, 100 = twice control, blank-subtracted; signal enhancement, % at 5 µM; 210,000 tested, 0.11% active; AID 1230;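 active = signal enhancement of 30% or more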;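 also: luminescence tracks abundance of the self-degrading MDM2-luciferase fusion protein; higher signal means inhibition of MDM2 E3 ligase activity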
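Material: Stable MDM2–luciferase fusion reporter cells | Amount: 2000 cells seeded into each well | Dosing: One concentration, 5 µM, with 0.2% DMSO | Incubation: 4 h cell settling then 2 h compound exposure, 37 °C | Measured by: Luciferase luminescence | Read-out basis: % enhancement relative to plate controls after blank subtraction | Benchmarks: Control and blank well means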
NPY-Y2 antag: blocks the human neuropeptide Y Y2 receptor | P49146 | NPY-Y2 expressing cells, antagonist mode | inhibition, % at 2.7 µM | 140,000 tested, 0.99% active | AID 793; in the data active = inhibition above about 17%;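 also: 0% = vehicle with agonist challenge and 100% = reference antagonist with challenge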
An asterisk follows results filed as active; · = not tested or not shown. Shown are actives, neighbours in structure and some others; about 2.8% of the full set was active somewhere.

SMILES | Measles CPE | NPY-Y1 antag | NPY-Y1 PAM-ag | NPY2 pot ag | Mdm2 ligase inh | NPY-Y2 antag
Cn1c(=O)n(C)c2cc([N+](=O)[O-])c(N3CCN(S(=O)(=O)c4ccc5ccccc5c4)CC3)cc21 | 32.8* | -3.5 | -17.3 | 4.4 | -2.9 | -0.4
O=C(O)c1ccc(S(=O)(=O)N2CCC(c3nc(-c4ccccc4Cl)no3)CC2)cc1 | 7.0 | 0.9 | 17.7 | -4.6 | 6.1 | 0.1
COC(=O)C1C(=O)c2c([nH]c(C(=O)OC3CCCCC3)c2C)CC1C (stereo unspecified) | 33.3* | 19.1 | -8.4 | 3.4 | -6.7 | 12.3
O=C(CCN1CCCCCC1)c1ccccc1 | 13.3 | 4.7 | 7.1 | -0.2 | -6.3 | 1.7
CCOc1nc(-c2ccccc2O)nc2ccccc12 | 16.5 | 1.5 | -28.2 | -0.7 | -6.9 | 5.8
COc1ccc(S(=O)(=O)Nc2ccc(Cl)cn2)c(C)c1C | 12.8 | -8.6 | 59.1* | 36.9* | -10.2 | -13.1
CCOc1ccc2c(c1)sc(N)[n+]2Cc1cc(C)cc2cccnc12 | 8.3 | 51.9* | -68.9 | -12.9 | -15.2 | 41.8*
Cc1ccc(NC(=S)N/N=C/c2c(C)[nH]c3ccccc23)cc1 | · | -10.6 | 51.3* | 37.1* | -19.5 | ·
CN(C)S(=O)(=O)c1ccc(NC=O)cc1 | · | -1.1 | -6.3 | -9.9 | 14.2 | ·
Cc1cccc(C)c1NC(=O)C[N+](C)(C)CC(O)COc1cccc2ccccc12 (stereo unspecified) | · | -10.1 | 97.9* | 66.2* | -7.7 | ·
CN(C)CCn1c(C(=O)Nc2ccccc2)cc2ccccc21 | 17.3 | 38.1* | -67.0 | -36.0 | -13.7 | 19.6*
CCCCN=CC1=C(O)CC(c2ccccc2)CC1=O (stereo unspecified) | · | 0.8 | -24.4 | -4.1 | -6.7 | ·
O=c1ccc(Cl)cn1Cc1ccccc1F | 2.2 | -5.7 | -2.0 | -0.7 | -2.5 | 4.8
COc1ccc(F)cc1S(=O)(=O)Nc1cccc(C(=O)O)c1 | 13.4 | -3.2 | -17.1 | -9.3 | 19.3 | -0.4
COc1ccc(N2CCN(c3oc(COc4ccccc4)nc3C#N)CC2)cc1 | 5.8 | 38.8* | 1.1 | -11.7 | -25.9 | 26.8*
CCOc1ccc(N=Nc2cc(C(C)C)ccc2O)cc1 | 26.3* | 4.3 | -13.5 | 11.3 | -5.1 | -3.5
O=Nc1c(O)n(Cc2cccc(C(F)(F)F)c2)c2ccccc12 | · | 0.9 | 15.2 | -0.4 | -13.2 | ·
CCn1ncc(Br)c1C(=O)N(C)C12CC3CC(CC(C3)C1)C2 | 6.1 | 11.3 | -7.8 | -24.9 | -10.6 | 3.0
Cc1nnc(SCC(=O)Nc2nc(C(C)(C)C)cs2)s1 | 54.3* | 2.2 | -9.6 | -20.9 | -0.7 | 3.7
CNC(=O)c1nn(-c2ccc(C)cc2)ccc1=O | 43.0* | -3.4 | 18.5 | -9.7 | -8.5 | 0.2
CCOC(=O)COc1ccc(C(=O)Nc2cccc(Cl)c2C)cc1 | · | -1.2 | 23.3 | 2.5 | -5.1 | ·
CN(C)C(=O)C1C2NC(=S)N(c3cccc(Cl)c3)C1(C)Oc1ccc(Cl)cc12 (stereo unspecified) | · | -9.2 | 51.5* | 28.7* | -3.9 | ·
C=CCC1(O)C(=O)N2C(=C1C(=O)N1CCOCC1)c1ccccc1CC2(C)C (stereo unspecified) | 8.7 | 6.2 | -0.8 | -6.6 | -9.9 | 1.2
COc1ccccc1N1CCN(C(=O)CSc2nnc3n2C(C)(C)Cc2ccccc2-3)CC1 | 5.1 | -10.8 | 95.8* | 74.9* | -28.7 | 1.3
Cn1cccc1C(=O)C(=O)Nc1ccc(Cl)cc1 | 40.8* | -1.3 | 3.8 | 11.7 | -61.6 | 0.5
SMILES | Measles CPE | NPY-Y1 antag | NPY-Y1 PAM-ag | NPY2 pot ag | Mdm2 ligase inh | NPY-Y2 antag
Cc1sc(-c2ccccn2)nc1OC(=O)c1ccc(Cl)c(Cl)c1 | 20.9 | 5.4 | -1.6 | 3.2 | -15.6 | 5.3
CC[N+]1=C(C)C(C)(C)c2cc(C)ccc21 | · | 16.2 | -41.6 | -10.2 | -11.5 | ·
Cc1ccc(C(C)C)c(OCCN(C)C)c1 | 2.8 | -2.0 | -3.1 | -21.6 | -13.6 | 5.6
Cc1cc(C)nc(NC(=O)c2cc(Br)ccc2Cl)n1 | · | -0.4 | -40.9 | -1.5 | 7.3 | ·
COc1ccc(C2(C(=O)Nc3ccccc3)CCOCC2)cc1 | 10.0 | 8.3 | 15.3 | -6.7 | 7.2 | 1.1
CCOC(=O)C(C)c1nc2ccccc2[nH]c1=O (stereo unspecified) | 25.3* | -2.4 | 2.3 | 5.8 | -8.8 | -0.6
Cc1n[nH]c(C)c1CCC(=O)N/N=C/C=C/c1ccccc1 | 6.8 | -3.3 | 0.5 | -4.7 | -3.7 | 3.1
Cc1nc2sccn2c(=O)c1CCN1CCC(=C(c2ccc(F)cc2)c2ccc(F)cc2)CC1 | 18.7 | 28.6* | -58.5 | -20.8 | · | 38.8*
CC1COc2ccccc2N1C(=O)c1ccc(Cl)nc1 (stereo unspecified) | · | 4.1 | -8.5 | -0.4 | -5.3 | ·
COc1ccc(-n2ncc3c(=O)n(CC(=O)Nc4ccc(S(=O)(=O)N5CCOCC5)cc4)cnc32)cc1 | 59.8* | -3.2 | 12.8 | 16.5 | 1.9 | -1.0
COc1ccc(CN(C(=O)c2cc(=O)c3cc(C)cc(C)c3o2)C2CCS(=O)(=O)C2)cc1 (stereo unspecified) | · | · | -0.8 | -24.9 | -4.3 | ·
COc1cc(C2C(C(=O)c3ccco3)=C(O)C(=O)N2CCc2ccccc2)ccc1O (stereo unspecified) | 3.1 | 12.9 | -2.9 | -1.6 | -36.1 | 8.3
CCOC(=O)CSc1nnc(-c2ccccc2OC)o1 | 1.4 | -2.3 | -7.6 | -4.6 | -1.6 | 1.9
c1coc(Cn2nnnc2CN2CCN(C3CCCC3)CC2)c1 | · | 7.9 | -19.3 | -4.1 | -28.1 | 0.0
CCCc1ccc(C(=O)NNc2ccc(F)cc2)cc1 | · | · | 51.4* | 45.9* | -9.7 | ·
C=CC[n+]1c(-c2ccc(OCC)cc2)csc1NNC(=O)Nc1ccccc1 | 18.6 | -14.3 | 94.6* | 80.8* | · | 0.5
Nc1cc(Cl)nnc1Cl | · | · | -11.2 | 8.9 | -7.1 | ·
Nc1[nH]c(N=NC(=O)c2ccc(Cl)cc2)c2ccccc12 | 44.9* | 1.1 | -14.3 | 17.1 | -9.6 | 7.9
O=C(CSc1n[nH]c(-c2ccccc2)n1)NCc1cccc(C(=O)O)c1 | · | 9.0 | 10.9 | 6.3 | -0.1 | ·
O=[N+]([O-])c1ccccc1N/N=C/c1c[nH]c2ccccc12 | 11.0 | -18.2 | 105.0* | 85.8* | 3.3 | -13.6
O=C(O)CSc1nnc(-c2ccccc2)o1 | 33.2* | 3.4 | -20.5 | 12.1 | -12.0 | 4.8
Cc1cc([N+](=O)[O-])ccc1NC(=O)Cc1ccc(F)cc1 | 52.8* | 3.9 | 8.0 | -4.2 | -10.9 | 1.7
COC(=O)c1ccc(CN2C(=O)NC3(CCCCC3C)C2=O)o1 (stereo unspecified) | 14.4 | -2.5 | 6.7 | 3.7 | -28.0 | 3.2

Assay outcomes deposited in PubChem BioAssay by several laboratories.
